# ChEMBL document CHEMBL4706681, “New 2-Pyrazoline and Hydrazone Derivatives as Potent and Selective Monoamine Oxidase A Inhibitors” (J Med Chem, 2021)
# pKi: −log10 of the molar value. Calls of active or inactive are those of the source. The rule behind the calls is not given here.
# Assays:
# [1] = Ex vivo inhibition of MAOA in CD1 mouse brain homogenates assessed as MAOA level at 30 mg/kg, po administered as subchronic dose via gavage for 7 days and measured 1 hr post last dose by monoamine oxidase assay (reference value: 0.40 +/- 0.005 nmol/min/mg); type: functional; settings: time 7 day
# [2] = Ex vivo inhibition of MAOA in CD1 mouse brain homogenates assessed as inhibition of 5-HT deamination by measuring 5-HIAA metabolite levels by using at 30 mg/kg, po administered as subchronic dose via gavage for 7 days and measured 1 hr post last dose by HPLC analysis (reference value: 0.18 +/- 0.01 ug/g); type: functional; settings: time 7 day
# [3] = molecular target: T1, Amine oxidase [flavin-containing] A (Homo sapiens, UniProt P21397); assay: Reversible inhibition of human MAO-A assessed as residual enzyme activity at 4 fold IC50 incubated for 15 mins and measured before dialysis by dialysis method relative to control
# T1 sequence (P21397 whole entry): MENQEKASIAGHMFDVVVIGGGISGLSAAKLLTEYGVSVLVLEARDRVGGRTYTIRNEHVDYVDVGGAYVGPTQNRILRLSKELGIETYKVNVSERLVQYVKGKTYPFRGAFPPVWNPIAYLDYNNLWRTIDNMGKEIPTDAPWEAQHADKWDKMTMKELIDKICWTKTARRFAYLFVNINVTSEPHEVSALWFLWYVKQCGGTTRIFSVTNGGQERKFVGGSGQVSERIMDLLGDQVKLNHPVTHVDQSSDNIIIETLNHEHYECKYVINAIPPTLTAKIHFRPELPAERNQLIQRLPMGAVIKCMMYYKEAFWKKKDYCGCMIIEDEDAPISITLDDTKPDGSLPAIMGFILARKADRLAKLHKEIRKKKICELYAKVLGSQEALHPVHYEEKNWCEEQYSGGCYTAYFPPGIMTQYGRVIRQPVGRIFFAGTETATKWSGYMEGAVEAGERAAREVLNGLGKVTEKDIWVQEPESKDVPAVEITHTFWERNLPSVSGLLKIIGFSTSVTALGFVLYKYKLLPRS
# Outline: (§1)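 Dialysed (MWCO 12 000) at 4 °C for 24 h against 100 mM potassium phosphate pH 7.4, 5% sucrose, buffer changed twice. Dialysed and undialysed mixtures assayed together; residual activity from triplicates.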
# [4] = Ex vivo inhibition of MAOA in CD1 mouse brain homogenates assessed as MAOA level at 30 mg/kg, po administered as single acute dose via gavage and measured after 1 hr by monoamine oxidase assay (reference value: 0.40 +/- 0.012 nmol/min/mg); type: functional
# [5] = Cytotoxicity against human HepG2 cells assessed as cell viability at 7.5 uM incubated for 2 hrs by MTT assay relative to control; type: cell-based; settings: read-out: Activity
# Outline: (§2)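 HepG2 human hepatoma cells; viability read by MTT assay, with 0.1% DMSO as vehicle control. Viability given as % of control, mean ± SEM (n = 3); p < 0.05 taken as significant.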
# [6] = molecular target: T2, Amine oxidase [flavin-containing] B (Homo sapiens, UniProt P27338); assay: Inhibition of recombinant human MAO-B expressed in baculovirus infected BTI insect cells using p-tyramine as substrate incubated for 30 mins by Amplex red reagent based fluorescence analysis; type: cell-based
# T2 sequence (P27338 whole entry): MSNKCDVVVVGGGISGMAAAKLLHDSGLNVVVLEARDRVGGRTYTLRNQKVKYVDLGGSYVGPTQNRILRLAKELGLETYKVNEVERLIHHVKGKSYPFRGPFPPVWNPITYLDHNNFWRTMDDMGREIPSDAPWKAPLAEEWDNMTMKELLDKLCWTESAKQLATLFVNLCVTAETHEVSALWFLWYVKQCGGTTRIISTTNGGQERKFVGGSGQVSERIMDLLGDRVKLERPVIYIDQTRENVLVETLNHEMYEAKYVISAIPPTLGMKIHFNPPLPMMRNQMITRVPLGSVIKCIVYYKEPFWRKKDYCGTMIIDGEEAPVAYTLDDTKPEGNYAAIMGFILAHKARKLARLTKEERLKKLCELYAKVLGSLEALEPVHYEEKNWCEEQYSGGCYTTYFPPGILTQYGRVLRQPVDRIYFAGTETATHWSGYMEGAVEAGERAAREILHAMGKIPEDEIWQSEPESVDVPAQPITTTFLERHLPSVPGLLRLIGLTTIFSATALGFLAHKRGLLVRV
# Mus musculus [7] = assay: Antidepressant-like activity in CD1 mouse assessed as reduction in immobility time at 30 mg/kg, po administered via gavage as single dose measured after 1 hr by Porsolt-forced swim test; type: functional, organism-based
# [8] = Ex vivo inhibition of MAOA in CD1 mouse brain homogenates assessed as 5-HT levels at 30 mg/kg, po administered as single acute dose via gavage and measured after 1 hr by ELISA kit method (reference value: 0.80 +/- 0.006 ug/g); type: functional
# [9] = Effect on locomotor activity in CD1 mouse assessed as total distance traveled at 30 mg/kg, po administered via gavage for 7 days by open field test; type: ADME, organism-based; settings: in vivo, 168 h, time 7 day
# Outline: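 Each mouse placed in the centre of a 50 × 50 × 30 cm black box and video-tracked; total distance travelled over 5 min; n = 8–10.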
# [10] = molecular target: T1, Amine oxidase [flavin-containing] A; assay: Inhibition of recombinant human MAO-A expressed in baculovirus infected BTI insect cells using p-tyramine as substrate incubated for 30 mins by Amplex red reagent based fluorescence analysis
# [11] = Ex vivo inhibition of MAOA in CD1 mouse brain homogenates assessed as 5-HT levels at 30 mg/kg, po administered as subchronic dose via gavage for 7 days and measured 1 hr post last dose by ELISA kit method (reference value: 0.78 +/- 0.01 ug/g); type: functional; settings: time 7 day
# [12] = Cytotoxicity against human HepG2 cells assessed as cell viability at 15 uM incubated for 2 hrs by MTT assay relative to control; type: cell-based; settings: read-out: Activity; outline: as §2
# [13] = Ex vivo inhibition of MAOA in CD1 mouse brain homogenates assessed as assessed as inhibition of dopamine deamination by measuring DOPAC metabolite levels at 30 mg/kg, po administered as single acute dose via gavage and measured after 1 hr by HPLC analysis (reference value: 1.22 +/- 0.2 ug/g); type: functional
# [14] = molecular target: T2, Amine oxidase [flavin-containing] B; assay: Reversible inhibition of human MAO-B assessed as residual enzyme activity at 4 fold IC50 incubated for 15 mins and measured before dialysis relative to control; outline: as §1
# [15] = Selectivity index, ratio of Ki for inhibition of recombinant human MAO-A to Ki for inhibition of recombinant human MAO-B using p-tyramine as substrate
# [16] = Ex vivo inhibition of MAOA in CD1 mouse brain homogenates assessed as assessed as inhibition of 5-HT deamination by measuring 5-HIAA metabolite levels at 30 mg/kg, po administered as single acute dose via gavage and measured after 1 hr by HPLC analysis (reference value: 0.28 +/- 0.011 ug/g); type: functional
# Mus musculus [17] = assay: Antidepressant-like activity in CD1 mouse assessed as reduction in immobility time at 30 mg/kg, po administered via gavage for 7 days and measured 1 h post last dose by Porsolt-forced swim test; type: functional, organism-based; settings: time 7.0 day
# Outline: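 Male albino CD-1 mice (20–25 g), 12 h light/dark, food and water ad libitum. Dosed by oral gavage once daily for 7 days in 200 μL 0.5% CMC; vehicle-only controls. […] Forced swim test run 1 h after the last dose. Immobility scored every 60 s over 6 min; n = 8–12.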
# [18] = Permeability of compound in PBS/EtOH buffer (70:30) at 25 ug/ml incubated for 16 hrs by UV plate reader based PAMPA-BBB
# [19] = Cytotoxicity against human HepG2 cells assessed as cell viability at 30 uM incubated for 2 hrs by MTT assay relative to control; type: cell-based; settings: read-out: Activity; outline: as §2
# [20] = molecular target: T1, Amine oxidase [flavin-containing] A; assay: Reversible inhibition of human MAO-A assessed as residual enzyme activity at 4 fold IC50 incubated for 15 mins and measured 24 hrs post dialysis by dialysis method relative to control; settings: 24.25 h, time 1455 min; outline: as §1
# [21] = Ex vivo inhibition of MAOA in CD1 mouse brain homogenates assessed as dopamine levels at 30 mg/kg, po administered as single acute dose via gavage and measured after 1 hr by ELISA kit method (reference value: 7.08 +/- 0.58 ug/g); type: functional
# [22] = molecular target: T2, Amine oxidase [flavin-containing] B; assay: Reversible inhibition of human MAO-B assessed as residual enzyme activity at 4 fold IC50 incubated for 15 mins and measured 24 hrs post dialysis relative to control; settings: 24.25 h, time 1455 min; outline: as §1
Activity [3] [%],pKi [6],pKi [10],Activity [14] [%],Ratio Ki [15],"Papp at 16 h, 25 ug/ml [18] [×10⁻⁶ cm/s]",Activity [20] [%],Structure (SMILES),Activity [1] [nmol/min/mg],Activity [2] [µg/g],Activity [4] [nmol/min/mg],"viability at 2 h, 7.5 µM [5] [%]",Activity (Mus musculus [7]),Activity [8] [µg/g],Activity [9],Activity [11] [µg/g],"viability at 2 h, 15 µM [12] [%]",Activity [13] [µg/g],Activity [16] [µg/g],Activity (Mus musculus [17]),"viability at 2 h, 30 µM [19] [%]",also measured
23.11,4.70,8.05,78.9,4.55 10^-5No_unit,9.44,94,COc1ccc(C2CC(c3ccccc3)=NN2C(=O)Cn2c(=O)oc3ccccc32)cc1OC (centres undefined),0.27,0.24,0.28,90.4,inactive,0.91,Non-Toxic,1.04,88.2,1.23,0.32,Active,85.3,Activity [21]: 7.08 µg/g; Activity [22]: 94.8%
18.11,5.90,9.00,78.2,8 10^-4No_unit,11,90.16,COc1ccc(C2=NN(C(=O)Cn3c(=O)oc4ccccc43)C(c3ccccc3Cl)C2)cc1 (centres undefined),0.24,0.31,0.25,91.2,Active,0.98,Non-Toxic,1.19,90,1.24,0.35,Active,85,Activity [21]: 7.1 µg/g; Activity [22]: 91.5%
